Laboratory results taken from ChEMBL document CHEMBL1142963, “Novel sigma receptor ligands: synthesis and biological profile” (J Med Chem, 2007).

What was measured:
[1] = target: 5-hydroxytryptamine receptor 6 (Rattus norvegicus, UniProt P31388); assay: Displacement of [3H]5HT from rat cloned 5HT6 receptor expressed in HEK293 cells; format: cell-based
Method in brief: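 Membranes from HEK-293 cells expressing cloned rat 5-HT6 receptor. Inhibitors at seven to nine concentrations. After incubation, samples were filtered on glass fibre filters, washed three times with ice-cold buffer and counted by liquid scintillation. Ki values were derived by curve fitting.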

[2] = target: T1, Adrenergic receptor alpha-1 (Rattus norvegicus, UniProt P15823+P23944+P43140); assay: Displacement of [3H]prazosin from rat cortex adrenergic alpha-1 receptor
T1 sequence (P15823 whole entry): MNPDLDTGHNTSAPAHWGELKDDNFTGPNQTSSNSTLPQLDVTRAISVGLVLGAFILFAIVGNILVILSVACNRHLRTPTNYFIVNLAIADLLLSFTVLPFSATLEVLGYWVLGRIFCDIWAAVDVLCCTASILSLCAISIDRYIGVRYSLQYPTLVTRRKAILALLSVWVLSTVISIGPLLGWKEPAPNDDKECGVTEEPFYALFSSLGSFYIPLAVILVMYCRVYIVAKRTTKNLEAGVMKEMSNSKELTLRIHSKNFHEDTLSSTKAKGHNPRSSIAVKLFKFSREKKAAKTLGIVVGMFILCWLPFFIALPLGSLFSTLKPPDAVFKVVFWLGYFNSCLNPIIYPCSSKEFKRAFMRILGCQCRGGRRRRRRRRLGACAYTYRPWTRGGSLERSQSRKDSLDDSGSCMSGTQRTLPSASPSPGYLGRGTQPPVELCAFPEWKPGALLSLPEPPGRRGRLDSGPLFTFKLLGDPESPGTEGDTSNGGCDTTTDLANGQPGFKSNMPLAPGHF
T1 sequence (P23944 whole entry): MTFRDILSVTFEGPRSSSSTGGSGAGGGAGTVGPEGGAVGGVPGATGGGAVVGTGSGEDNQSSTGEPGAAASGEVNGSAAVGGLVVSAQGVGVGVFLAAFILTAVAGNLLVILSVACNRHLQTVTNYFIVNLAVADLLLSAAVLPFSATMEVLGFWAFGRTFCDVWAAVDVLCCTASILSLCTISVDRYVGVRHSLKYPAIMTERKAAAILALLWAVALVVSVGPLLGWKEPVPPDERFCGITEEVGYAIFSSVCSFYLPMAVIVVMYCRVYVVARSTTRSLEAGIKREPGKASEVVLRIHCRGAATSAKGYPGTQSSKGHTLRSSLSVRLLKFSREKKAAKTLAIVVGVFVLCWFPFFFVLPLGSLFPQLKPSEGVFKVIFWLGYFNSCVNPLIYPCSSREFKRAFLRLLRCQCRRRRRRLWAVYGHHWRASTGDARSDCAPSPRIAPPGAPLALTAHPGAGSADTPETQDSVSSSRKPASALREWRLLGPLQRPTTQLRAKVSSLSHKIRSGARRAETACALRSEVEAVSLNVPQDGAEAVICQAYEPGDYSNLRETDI
T1 sequence (P43140 whole entry): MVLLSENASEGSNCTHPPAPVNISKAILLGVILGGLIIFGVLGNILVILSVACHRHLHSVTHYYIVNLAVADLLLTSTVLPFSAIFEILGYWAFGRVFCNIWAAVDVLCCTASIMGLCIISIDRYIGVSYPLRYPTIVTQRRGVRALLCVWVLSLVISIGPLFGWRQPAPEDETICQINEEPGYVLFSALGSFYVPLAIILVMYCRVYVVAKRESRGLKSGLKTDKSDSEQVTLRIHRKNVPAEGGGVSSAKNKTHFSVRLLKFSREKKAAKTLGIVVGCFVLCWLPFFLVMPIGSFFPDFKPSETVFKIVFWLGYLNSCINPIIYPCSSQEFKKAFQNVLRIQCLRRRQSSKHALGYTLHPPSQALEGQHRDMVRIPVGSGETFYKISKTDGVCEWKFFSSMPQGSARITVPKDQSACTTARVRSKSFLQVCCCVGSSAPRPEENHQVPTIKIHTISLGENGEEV
Method in brief: (§1)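 Rat brain tissue by target: striatum for D1, D2 and DAT; olfactory tubercle for D3; cortex for muscarinic, 5-HT3, 5-HT2A, α1, α2, H1, NMDA and SERT; guinea pig cortex for 5-HT4. Inhibitors at seven to nine concentrations. After incubation, samples were filtered on glass fibre filters, washed three times with ice-cold buffer and counted by liquid scintillation. Ki values were derived by curve fitting.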

Histamine H1 receptor = Histamine H1 receptor (Rattus norvegicus, UniProt P31390); assay: Displacement of [3H]pyrilamine from rat cortex histamine H1 receptor; method in brief: as §1
[3] = target: Sodium-dependent serotonin transporter (Rattus norvegicus, UniProt P31652); assay: Displacement of [3H]citalopram from rat cortex SERT; method in brief: as §1
Sequence of Sodium-dependent serotonin transporter (P31652 whole entry): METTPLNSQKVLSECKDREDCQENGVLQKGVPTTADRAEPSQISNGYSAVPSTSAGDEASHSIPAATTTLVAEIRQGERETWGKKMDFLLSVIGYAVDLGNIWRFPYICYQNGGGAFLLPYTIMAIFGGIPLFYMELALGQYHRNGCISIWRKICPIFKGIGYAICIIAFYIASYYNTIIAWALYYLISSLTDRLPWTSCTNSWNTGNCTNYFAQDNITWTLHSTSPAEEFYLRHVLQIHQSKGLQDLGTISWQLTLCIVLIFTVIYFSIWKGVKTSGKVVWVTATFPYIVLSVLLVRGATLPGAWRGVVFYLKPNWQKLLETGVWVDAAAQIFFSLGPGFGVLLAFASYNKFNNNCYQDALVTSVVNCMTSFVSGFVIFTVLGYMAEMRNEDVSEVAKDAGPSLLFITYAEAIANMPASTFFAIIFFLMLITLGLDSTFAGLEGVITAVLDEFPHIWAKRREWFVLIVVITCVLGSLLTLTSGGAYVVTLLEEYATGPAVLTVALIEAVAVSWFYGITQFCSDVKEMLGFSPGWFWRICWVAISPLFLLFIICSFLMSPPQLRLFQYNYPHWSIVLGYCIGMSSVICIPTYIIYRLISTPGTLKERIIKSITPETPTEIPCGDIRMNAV

Sequence of 5-hydroxytryptamine receptor 6 (P31388 whole entry): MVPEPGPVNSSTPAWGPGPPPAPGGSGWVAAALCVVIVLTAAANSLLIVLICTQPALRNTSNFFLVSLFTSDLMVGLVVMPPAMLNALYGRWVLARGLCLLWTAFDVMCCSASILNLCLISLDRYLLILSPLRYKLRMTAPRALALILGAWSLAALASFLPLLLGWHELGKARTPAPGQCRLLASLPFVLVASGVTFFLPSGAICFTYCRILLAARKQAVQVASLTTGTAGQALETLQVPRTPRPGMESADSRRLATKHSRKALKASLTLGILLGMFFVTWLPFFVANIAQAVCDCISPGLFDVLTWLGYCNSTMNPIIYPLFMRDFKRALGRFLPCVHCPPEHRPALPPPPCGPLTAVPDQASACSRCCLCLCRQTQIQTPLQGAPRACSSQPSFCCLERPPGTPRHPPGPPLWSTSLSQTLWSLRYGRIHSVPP
Sequence of Histamine H1 receptor (P31390 whole entry): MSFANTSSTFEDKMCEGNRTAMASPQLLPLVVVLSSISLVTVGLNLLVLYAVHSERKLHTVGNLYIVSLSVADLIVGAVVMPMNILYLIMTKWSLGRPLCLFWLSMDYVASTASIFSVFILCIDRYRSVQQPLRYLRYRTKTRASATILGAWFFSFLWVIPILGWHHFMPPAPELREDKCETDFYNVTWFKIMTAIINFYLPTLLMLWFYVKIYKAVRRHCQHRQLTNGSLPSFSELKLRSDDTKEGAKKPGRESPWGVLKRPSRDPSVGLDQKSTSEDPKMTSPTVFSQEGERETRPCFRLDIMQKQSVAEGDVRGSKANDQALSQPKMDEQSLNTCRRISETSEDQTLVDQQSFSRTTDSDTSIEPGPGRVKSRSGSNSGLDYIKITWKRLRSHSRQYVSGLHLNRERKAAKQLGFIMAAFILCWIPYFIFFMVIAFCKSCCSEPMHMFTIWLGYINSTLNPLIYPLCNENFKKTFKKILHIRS

Q: Which Ki [1] does the source give for COC(=O)C1(c2ccc(C)cc2)CC1CN1CCC(O)(c2ccccc2)CC1 (centres undefined) here?
A: > 10000 nM

Q: And the Ki [2]?
A: 605 nM

Q: And the Ki (Histamine H1 receptor)?
A: 1420 nM

Q: What about the Ki [3] of the same molecule?
A: > 10000 nM
